# Source: PubChem (The Scripps Research Institute Molecular Screening Center)
# M4 PAM: positive allosteric modulators of human muscarinic M4 receptor; CHO-K1 hM4/Gqi5, Fluo-8 calcium fluorescence, ACh EC20; 0% = ACh EC20, 100% = maximal ACh; activation, % at 3 µM; P08173; hit rate 0.4% among 360,000;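 active = activation above its plate's cutoff, the mean activation of sample wells plus 3 SD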
# Target sequence (P08173 whole entry, looked up): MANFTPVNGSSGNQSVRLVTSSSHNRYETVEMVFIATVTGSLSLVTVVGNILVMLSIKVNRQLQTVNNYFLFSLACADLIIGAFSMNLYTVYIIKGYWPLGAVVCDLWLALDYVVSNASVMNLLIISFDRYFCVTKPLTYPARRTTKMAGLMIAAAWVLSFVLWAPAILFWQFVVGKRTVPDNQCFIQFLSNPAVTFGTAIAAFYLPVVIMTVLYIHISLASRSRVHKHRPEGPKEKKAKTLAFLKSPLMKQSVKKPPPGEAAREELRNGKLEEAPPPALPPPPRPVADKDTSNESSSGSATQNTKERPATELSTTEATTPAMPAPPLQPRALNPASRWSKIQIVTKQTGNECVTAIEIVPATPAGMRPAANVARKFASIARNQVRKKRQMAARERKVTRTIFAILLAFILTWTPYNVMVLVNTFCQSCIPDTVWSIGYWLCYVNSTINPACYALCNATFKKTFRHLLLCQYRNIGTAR
# M5 ag: CHRM5 agonism in calcium assay; activation, % at 3 µM; CHO-K1 hM5 cells, Fluo-8 calcium fluorescence; 0% DMSO wells, 100% maximal acetylcholine response; hit rate 0.19% among 360,000; P08912; AID 624037;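 active = activation above the run's mean over test compounds plus 3 SD, cut at about 23% in these data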;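 note: signal is peak over basal fluorescence ratio across the kinetic read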
# CHRM5 antagonist: CHRM5 antagonism in calcium assay; CHO-hM5 cells, Fluo-8 calcium fluorescence, ACh EC80; hit rate 0.59% among 360,000; inhibition, % at 3 µM;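 active = inhibition above a per-plate cutoff, the mean of that plate's test compounds plus 3 SD, cut at about 27% in these data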
# CHRM4 agonist: agonists of human muscarinic M4 receptor (CHRM4); P08173; hit rate 0.14% among 360,000; activation, % at 3 µM; CHO-K1 hM4/Gqi5, Fluo-8 calcium fluorescence; vehicle 0%, full acetylcholine response 100%;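 active = activation above the run mean over all test wells plus 3 SD, cut at about 32% in these data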;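 note: peak over basal fluorescence ratio per well then scaled between controls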
# CHRM5 PAM: CHRM5 positive allosteric modulation; P08912; CHO-K1 hM5, Fluo-8 calcium, ACh EC20 PAM; 0% = ACh EC20, 100% = ACh EC100; activation, % at 3 µM; hit rate 0.3% among 360,000; AID 624038;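 active = activation above the run cutoff, the mean activation of all test compounds plus 3 SD, cut at about 18% in these data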
#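 system = human M5 receptor in CHO-K1 cells | compound = one concentration, 3 µM final (nominal) | schedule = Post-acetylcholine fluorescence recording 140 s | signal = Fluo-8 calcium dye fluorescence, kinetic read | benchmarks = low control EC20 acetylcholine (0%), high control EC100 acetylcholine (100%) | repeats = singlicate, one well per test compound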
# CHRM4 antagonist: blocks acetylcholine activation of human M4 receptor | CHO-hM4 cells, ACh EC80, Fluo-8 calcium fluorescence | inhibition, % at 3 µM | hit rate 0.73% among 360,000;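 active = inhibition above its plate's cutoff, the mean inhibition of sample wells plus 3 SD, cut at about 27% in these data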
# Numbers stand for hits; n = inactive. The list is not random: actives were taken first. Their share in the collection is about 1.9%.
SMILES,M4 PAM,M5 ag,CHRM5 antagonist,CHRM4 agonist,CHRM5 PAM,CHRM4 antagonist
O=C(NCc1ccccn1)c1ccc2nc(C3CCCCC3)oc2c1,n,n,n,n,n,n
CC1CCCC(C)N1C(=O)COC(=O)c1ccc(F)c(S(=O)(=O)N2CCOCC2)c1 (stereo not drawn),n,n,n,n,n,n
CC1(C)CC(=O)C2=C(C1)NCN(Cc1ccccc1)C2,34,n,n,n,n,n
Cc1ccc(NS(=O)(=O)c2ccc(OCC(=O)Nc3cccc([N+](=O)[O-])c3)c(C)c2)cc1,n,n,n,n,n,29.9
Cc1nnc(SCC(=O)c2ccc(C(C)C)cc2)s1,n,n,n,n,n,n
CC1(C)NC(=O)N(CC(O)COc2ccccc2C(=O)Nc2ccccc2)C1=O (stereo not drawn),n,n,n,n,n,n
Nc1ncnc2c1ncn2C1CCCC1,n,n,n,n,n,n
O=C(C1CC1)n1cc(C(=S)N2CCOCC2)c2ccccc21,20.8,n,n,n,n,n
Cc1ccc(NS(=O)(=O)c2ccc(C(=O)NCc3ccccn3)cc2)cc1,n,n,n,n,n,n
O=C(Nc1nnc(-c2cccs2)o1)c1cccc(C(F)(F)F)c1,n,n,n,65,n,n
O=C(COc1ccc(Cl)cc1Cl)NCc1ccncc1,n,n,n,n,n,30
Cc1n[nH]c(C)c1N1C(=O)c2cccc3c(N4CCCCCC4)ccc(c23)C1=O,n,76,54,85,n,41
CCn1nc(C(=O)N2CCN(Cc3nc4ccccc4s3)CC2)c2ccccc2c1=O,n,n,n,n,n,35
Nc1c(C(=O)c2ccccc2)sc2nsc(SCCN3CCCC3)c12,n,32,n,n,n,n
Cc1cn(CC(=O)NCC(C)c2ccccc2)c(=O)[nH]c1=O (stereo not drawn),n,n,n,n,n,n
O=S(=O)(c1c(Cl)cc(Br)cc1Cl)N1CCN(C(=S)NC2CC2)CC1,n,n,n,n,n,n
CCOc1ccccc1-n1c(N)c(C(N)=O)sc1=S,n,n,n,n,22,n
Cc1oc2c(CN3CCCCC3)c(O)ccc2c(=O)c1-c1ccc(Br)cc1,n,n,n,n,n,29.8
COc1ccc(-n2c(C)c(C)c3c(NCCN(C)C)ncnc32)cc1,n,n,n,n,29.2,n
CCNC(=O)NC1c2ccccc2CSc2ccccc21 (stereo not drawn),n,n,n,n,n,n
CCn1c(SCC(=O)c2cc(C)n(CC3CCCO3)c2C)nc2ccccc21 (stereo not drawn),n,n,n,n,n,n
O=C(COc1ccccc1)NC1CCS(=O)(=O)C1 (stereo not drawn),n,n,n,n,n,n
COc1ccc(-c2nn(-c3ccccc3)cc2C(=O)O)cc1,n,n,n,n,n,n
Cc1ccccc1CNC(=O)c1ccccc1NS(C)(=O)=O,n,n,n,n,19,n
Cc1ccc(CN2CCN(CCCn3cnc4c(OCc5ccccc5)ncnc43)CC2)cc1,n,n,n,n,n,33
SMILES,M4 PAM,M5 ag,CHRM5 antagonist,CHRM4 agonist,CHRM5 PAM,CHRM4 antagonist
COc1cccc(-c2c(-c3ccccc3OC)ncn2Cc2cccc(-c3ccccc3)c2)c1,n,n,n,n,n,n
CC(C)c1ccc(S(=O)(=O)NCc2ccc3c(c2)OCO3)cc1,n,n,n,n,n,n
O=C(c1cccc(Cl)c1)C1CCCN(Cc2ccc(N3CCNC3=O)cc2)C1 (stereo not drawn),n,n,n,n,n,29
CN1C[C@@H]2C(c3ccccc3)C3(c4ccc(C#N)cc4)CC2(C3)[C@H]1c1ccccc1 (stereo partly drawn),n,n,n,n,n,n
CCCNC(=O)c1nnsc1S(=O)c1ccc(Cl)cc1 (stereo not drawn),n,n,n,n,n,42.8
O=C(c1ccc(Cl)s1)N1CCN(C23CC4CC(CC(C4)C2)C3)CC1,n,n,n,n,n,n
O=C(OCc1nnc(-c2ccc(Br)cc2)o1)c1cncc(Br)c1,n,n,n,n,n,n
